Experiment [1] has as its system Staphylococcus aureus. Put plainly: Minimum inhibitory concentration against Staphylococcus aureus. The experiment is classed as functional. In outline: (§1)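 Growth inhibition by serial dilution. MIC reported in µg/mL as the average of triplicate measurements.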
Experiment [2] deals with Escherichia coli. Briefly: Minimum inhibitory concentration against Escherichia coli (Tol C). The experiment is classed as functional. In outline: as §1
Experiment [3] has as its target DNA-directed RNA polymerase subunit beta (Escherichia coli K-12, UniProt P0A8V2). Briefly: In vitro inhibitory activity against RNA polymerase of Escherichia coli. In outline: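 E. coli RNAP activity measured by a nucleotide-coupled assay that links pyrophosphate release to NADPH. NADPH was read by fluorescence (emission ~440 nm) instead of absorbance at 340 nm. IC50 was determined; for weak inhibitors, percent inhibition at 10 µM was reported instead. Selected compounds were also tested by radiolabeled nucleotide incorporation into RNA.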

Experiment [4] concerns Escherichia coli. Put plainly: Minimum inhibitory concentration against Escherichia coli. It is filed as functional. In outline: as §1
Experiment [5] deals with DNA-directed RNA polymerase subunit beta (Escherichia coli K-12) (UniProt P0A8V2). Briefly: In vitro percent inhibition against RNA polymerase of Escherichia coli in nucleotide coupled NADPH/pyrophosphate release assay at 10 uM. It is filed as functional. In outline:
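E. coli RNA polymerase activity measured in a nucleotide-coupled NADPH/pyrophosphate release assay. NADPH was read by fluorescence (emission ~440 nm) rather than absorbance at 340 nm. For weaker inhibitors, percent inhibition was recorded at 10 µM instead of an IC50.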

Converted amounts (≈) assume the structure as drawn. Where only a bound is given, the exact number is not on record here.

DNA-directed RNA polymerase subunit beta, sequence (P0A8V2 whole entry): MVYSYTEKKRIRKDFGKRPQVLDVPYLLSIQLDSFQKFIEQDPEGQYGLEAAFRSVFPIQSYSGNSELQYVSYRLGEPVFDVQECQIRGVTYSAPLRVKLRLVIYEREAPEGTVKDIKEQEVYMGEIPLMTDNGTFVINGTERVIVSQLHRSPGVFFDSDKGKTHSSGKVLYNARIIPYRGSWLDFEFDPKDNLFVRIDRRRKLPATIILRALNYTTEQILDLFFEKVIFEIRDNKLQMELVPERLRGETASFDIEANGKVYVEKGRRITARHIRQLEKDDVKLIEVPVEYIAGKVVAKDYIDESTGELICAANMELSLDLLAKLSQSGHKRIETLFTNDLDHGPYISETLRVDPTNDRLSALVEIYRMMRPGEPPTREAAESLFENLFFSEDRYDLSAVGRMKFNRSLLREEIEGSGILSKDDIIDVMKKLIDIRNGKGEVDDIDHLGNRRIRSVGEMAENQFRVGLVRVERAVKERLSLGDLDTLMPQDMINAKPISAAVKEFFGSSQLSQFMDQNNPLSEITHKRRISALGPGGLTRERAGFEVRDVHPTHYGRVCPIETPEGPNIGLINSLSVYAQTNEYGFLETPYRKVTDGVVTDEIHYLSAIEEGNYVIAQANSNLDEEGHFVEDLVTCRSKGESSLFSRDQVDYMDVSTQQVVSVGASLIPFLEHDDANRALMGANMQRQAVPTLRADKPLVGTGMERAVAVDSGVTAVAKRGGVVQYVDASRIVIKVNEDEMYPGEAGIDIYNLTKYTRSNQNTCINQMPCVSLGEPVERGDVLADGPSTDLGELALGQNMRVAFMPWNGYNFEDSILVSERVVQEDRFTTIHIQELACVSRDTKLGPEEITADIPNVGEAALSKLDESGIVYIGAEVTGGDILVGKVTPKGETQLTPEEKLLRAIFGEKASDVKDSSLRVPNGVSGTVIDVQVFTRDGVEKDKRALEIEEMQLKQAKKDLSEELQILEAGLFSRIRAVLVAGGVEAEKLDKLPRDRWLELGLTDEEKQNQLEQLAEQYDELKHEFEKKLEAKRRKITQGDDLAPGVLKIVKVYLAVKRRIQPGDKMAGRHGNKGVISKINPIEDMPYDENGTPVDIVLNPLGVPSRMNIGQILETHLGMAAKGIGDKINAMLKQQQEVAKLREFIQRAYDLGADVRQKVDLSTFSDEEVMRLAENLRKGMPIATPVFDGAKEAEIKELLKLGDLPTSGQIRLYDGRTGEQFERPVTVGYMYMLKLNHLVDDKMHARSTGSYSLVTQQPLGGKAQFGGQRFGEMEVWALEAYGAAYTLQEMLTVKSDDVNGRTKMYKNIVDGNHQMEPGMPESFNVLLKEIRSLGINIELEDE
DNA-directed RNA polymerase subunit beta (Escherichia coli K-12), sequence (P0A8V2 whole entry, looked up): as the sequence (P0A8V2 whole entry) above

Take `CCCC/C(C)=C/C=C(\C)C(=O)c1c(O)cc(C(C)CCCCNC(=O)OC)oc1=O` (centres undefined): the minimal inhibitory concentration (MIC) in experiment [1] is 64 µg/mL (≈ 148 µM); in experiment [2] it was 8 µg/mL (≈ 18.5 µM); in experiment [4], more than 64 µg/mL. This molecule registered an IC50 in experiment [3] of 4000 nM.

Regarding `CCCC/C(C)=C/C=C(\C)C(=O)c1c(O)cc(C(C)CC/C=C/NC(=O)OCCN(C)C)oc1=O` (centres undefined), the inhibition in experiment [5] was less than 20%. Besides, the minimal inhibitory concentration (MIC) in experiment [1], in experiment [2] and in experiment [4] was more than 64 µg/mL throughout.

In experiment [5], `CCCC/C(C)=C/C=C(\C)C(=O)c1c(O)cc(C(C)CC/C=C/NC(=O)OCCN2CCOCC2)oc1=O` (centres undefined) registered an inhibition of less than 20%. Also, the MIC in experiment [1], in experiment [2] and in experiment [4] was more than 64 µg/mL throughout.

As for `CCCC/C(C)=C/CNC(=O)c1c(O)cc(C(C)CC/C=C/NC(=O)OC)oc1=O` (centres undefined), in experiment [5], the inhibition is less than 20%. Besides, the MIC in experiment [1], in experiment [2] and in experiment [4] was more than 64 µg/mL each time.

As for `CCCC/C(C)=C/C=C(\C)C(=O)c1c(O)cc(C(C)CC/C=C\NC(=O)OC)oc1=O` (centres undefined), the minimum inhibitory concentration (MIC) is 4 µg/mL (≈ 9.27 µM) in experiment [1], 4 µg/mL (≈ 9.27 µM) in experiment [2] and more than 64 µg/mL in experiment [4]. For the same molecule, it took 1260 nM to reach half-maximal inhibition in experiment [3] (IC50).

Take `CCCC/C(C)=C\C=C(\C)C(=O)c1c(O)cc(C(C)CC/C=C/NC(=O)OC)oc1=O` (centres undefined): the minimal inhibitory concentration (MIC) in experiment [1] was 16 µg/mL (≈ 37.1 µM); in experiment [2] it was 16 µg/mL (≈ 37.1 µM); in experiment [4], more than 64 µg/mL. This molecule also showed an IC50 in experiment [3] of 2500 nM.

Regarding `CCCC/C(C)=C/C=C/C(=O)c1c(O)cc(C(C)CC/C=C/NC(=O)OC)oc1=O` (centres undefined), the inhibition in experiment [5] turned out to be 70%. In addition, the MIC in experiment [1] was 64 µg/mL (≈ 153 µM); in experiment [2] it was 32 µg/mL (≈ 76.6 µM); in experiment [4] it was more than 64 µg/mL.

Regarding `CCCC/C(C)=C/C=C(\C)C(=O)c1c(O)cc(C(C)CCCC=O)oc1=O` (centres undefined), the inhibition in experiment [5] was less than 20%. Besides, the MIC in experiment [1], in experiment [2] and in experiment [4] was more than 64 µg/mL in each case.

In experiment [5], `CCCC/C(C)=C/C=C(\C)C(=O)c1c(O)cc(C(C)Cc2cccc(NC(=O)OC)c2)oc1=O` (centres undefined) displayed an inhibition of less than 20%. For the same molecule, the minimal inhibitory concentration (MIC) in experiment [1], in experiment [2] and in experiment [4] was more than 64 µg/mL each time.

With `CCCC/C(C)=C/C=C(\C)C(=O)c1c(O)cc(CCC/C=C/NC(=O)OC)oc1=O` [DESMETHYL MYXOPYRONIN B], the figures for the MIC in experiment [1], in experiment [2] and in experiment [4] were 4 µg/mL (≈ 9.58 µM), 1 µg/mL (≈ 2.4 µM) and more than 64 µg/mL, respectively. It took 340 nM to reach half-maximal inhibition in experiment [3] (IC50).

Consider `CCCC/C(C)=C/C=C(\C)C(=O)c1c(OC)cc(C(C)CC/C=C/NC(=O)OC)oc1=O` (centres undefined), for which the minimal inhibitory concentration (MIC) in experiment [1], in experiment [2] and in experiment [4] was more than 64 µg/mL throughout. Half-maximal inhibition in experiment [3] (IC50) was put at 4200 nM.

For the molecule `CCCC/C(C)=C/C=C(\C)C(=O)c1c(O)cc(C(C)CC/C=C/NC(=O)OC)oc1=O` (centres undefined), the MIC was 1 µg/mL (≈ 2.32 µM) in experiment [1], 2 µg/mL (≈ 4.63 µM) in experiment [2] and more than 64 µg/mL in experiment [4]. The molecule also displayed an IC50 in experiment [3] of 920 nM.

As for `CCCC/C=C/C=C(\C)C(=O)c1c(O)cc(C(C)CC/C=C/NC(=O)OC)oc1=O` (centres undefined), the minimal inhibitory concentration (MIC) in experiment [1] is 16 µg/mL (≈ 38.3 µM); in experiment [2] it was 2 µg/mL (≈ 4.79 µM); in experiment [4], more than 64 µg/mL. For the same molecule, the 50% inhibitory concentration (IC50) in experiment [3] amounted to 1040 nM.

On to `CCCC/C(C)=C/C=C(\C)C(=O)c1c(O)cc(C(C)CC/C=C/C(=O)OC)oc1=O` (centres undefined), for which the inhibition in experiment [5] is less than 20%. The MIC in experiment [1], in experiment [2] and in experiment [4] was more than 64 µg/mL in each case.

As for `CCCC/C(C)=C/C=C(\C)C(=O)c1c(O)cc(C(C)Cc2ccc(NC(=O)OC)cc2)oc1=O` (centres undefined), the inhibition in experiment [5] is less than 20%. In addition, the minimum inhibitory concentration (MIC) in experiment [1], in experiment [2] and in experiment [4] was more than 64 µg/mL each time.

For `CCC(=O)c1c(O)cc(C(C)CC/C=C/NC(=O)OC)oc1=O` (centres undefined), in experiment [5], the inhibition is less than 20%. For the same molecule, the minimum inhibitory concentration (MIC) in experiment [1], in experiment [2] and in experiment [4] was more than 64 µg/mL each time.

Values taken from ChEMBL document CHEMBL1138635, “Myxopyronin B analogs as inhibitors of RNA polymerase, synthesis and biological evaluation” (Bioorg Med Chem Lett, 2004).
